Drawing on ChEMBL document CHEMBL1156759, “Identification and optimization of inhibitors of Trypanosomal cysteine proteases: cruzain, rhodesain, and TbCatB” (J Med Chem, 2010), this text covers IC50 and Activity for 28 compounds.

Data set [1] has as its target T1, Cruzipain (Trypanosoma cruzi, UniProt P25779). Kind of data set: Inhibition of Trypanosoma cruzi cruzain after 15 mins. The method, boiled down:
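Cruzain at 1.5 nM final in 100 mM acetate pH 5.5, 5 mM DTT, 0.01% Triton X-100; compounds as serial 2-fold dilutions pin-transferred in DMSO. 15 min room-temperature preincubation, then Z-FR-AMC 2 μM final. Kinetic fluorescence read at ex 340/em 450 nm. Percent inhibition from the first 60 s signal change versus no-enzyme and uninhibited controls (48 wells each).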

Data set [2] has as its target T1, Cruzipain. The experiment in a line: Inhibition of recombinant Trypanosoma cruzi cruzain after 5 mins by spectrofluorimetric analysis. The method, boiled down:
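Recombinant cruzain at 4 nM (activated procruzain, anion-exchange purified) in 100 mM sodium acetate pH 5.5, 5 mM DTT, 0.001% Triton X-100. Preincubated 5 min at room temperature with compound in DMSO, then Z-Phe-Arg-AMC 10 μM. Fluorescence rate read at ex 355/em 460 nm; DMSO controls; IC50 by curve fitting.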

The nature of data set [3]: Inhibition of recombinant Trypanosoma brucei rhodesain after 5 mins by spectrofluorimetric analysis. The method, boiled down: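 Recombinant rhodesain, 4 nM, preincubated 5 min at room temperature with compound (DMSO) in 100 mM sodium acetate pH 5.5, 5 mM DTT, 0.001% Triton X-100. Reaction started with 10 μM Z-Phe-Arg-AMC; rate of AMC fluorescence increase read at ex 355/em 460 nm. IC50 from curve fitting; DMSO-only wells as positive control.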

The nature of data set [4]: Inhibition of recombinant Trypanosoma brucei cathepsin B after 5 mins by spectrofluorimetric analysis. The method, boiled down:
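Recombinant TbCatB at 258 nM in 100 mM sodium acetate pH 5.5, 5 mM DTT, 0.001% Triton X-100, preincubated with compound in DMSO for 5 min at room temperature. Z-Phe-Arg-AMC 10 μM added to start. Rate of fluorescence rise read at ex 355/em 460 nm; DMSO control wells; IC50 from curve fitting.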

Data set [5] has as its system Trypanosoma cruzi. Kind of data set: Antitrypanosomal activity against Trypanosoma cruzi Y trypomastigotes infected in mouse J774 cells at 1 uM after 27 days medium replaced every 48 hrs. The data set is classed as functional, organism-based. The method, boiled down: (§1)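 Irradiated (1000 rad) J774 macrophages plated overnight, infected 2 h with Y strain trypomastigotes, parasites removed, then cultured in RPMI-1640 with compound (n = 3); untreated infected and 10 μM K777 controls per experiment. Medium replaced every 48 h over 27 days; daily phase-contrast microscopy (400×) for free trypomastigotes and host toxicity; cultures kept 14 further days to confirm cure.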

Data set [6] deals with J774. The experiment in a line: Cytotoxicity against mouse J774 cells at 10 uM. The class given is cell-based. The note with it: j774, 10 µM. The method, boiled down:
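Irradiated (1000 rad) J774 macrophages plated overnight and infected 2 h with Y strain T. cruzi trypomastigotes. After parasite removal, cultured in RPMI-1640 with compound (n = 3), medium changed every 48 h, for 27 days. Toxicity to host cells (granulation, detachment, death) scored daily by phase-contrast microscopy at 400×.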

For data set [7], the system named is Trypanosoma cruzi. The experiment in a line: Antitrypanosomal activity against Trypanosoma cruzi Y trypomastigotes infected in mouse J774 cells at 5 uM after 27 days medium replaced every 48 hrs. The data set is classed as functional, organism-based. The method, boiled down:
as §1

The subject of data set [8] is Trypanosoma cruzi. The experiment in a line: Antitrypanosomal activity against Trypanosoma cruzi Y trypomastigotes infected in mouse J774 cells at 10 uM after 27 days medium replaced every 48 hrs. The data set is classed as functional, organism-based. The method, boiled down: as §1

SMILES strings stand for the structures. Active and inactive are the calls of the source. The rule behind the calls is not given here. Where only a bound is given, the exact number is not on record here.

T1 sequence (P25779 whole entry): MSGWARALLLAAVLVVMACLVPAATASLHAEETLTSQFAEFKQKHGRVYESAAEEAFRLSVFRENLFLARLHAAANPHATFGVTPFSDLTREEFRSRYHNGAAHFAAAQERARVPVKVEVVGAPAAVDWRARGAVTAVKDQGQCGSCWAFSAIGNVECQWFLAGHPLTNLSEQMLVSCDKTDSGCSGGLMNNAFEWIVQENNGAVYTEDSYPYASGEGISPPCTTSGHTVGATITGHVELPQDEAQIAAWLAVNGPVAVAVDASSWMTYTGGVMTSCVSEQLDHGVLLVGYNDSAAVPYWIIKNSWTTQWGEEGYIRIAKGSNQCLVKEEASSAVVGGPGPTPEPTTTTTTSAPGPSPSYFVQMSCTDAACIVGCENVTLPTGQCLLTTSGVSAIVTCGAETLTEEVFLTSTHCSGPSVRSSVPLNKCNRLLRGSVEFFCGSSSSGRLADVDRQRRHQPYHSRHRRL

By IC50 is commonly meant the concentration needed to halve the response being measured. Take `N#Cc1nc(NCC(F)F)nc(Nc2cc(F)cc(F)c2)n1`: the IC50 in data set [1] (read-out: IC50) is 25 nM; in data set [2], 1 nM; in data set [3] it was under 6 nM; in data set [4] it was 1000 nM.
Taken in the same sequence, the figures for `N#Cc1nc(Nc2cccc([N+](=O)[O-])c2)nc(NC2CCCC2)n1` were 63 nM, 1 nM, 8 nM and over 1000 nM.
With `CCCCNc1nc(C#N)nc(Nc2ccccc2)n1`, in data set [1] (read-out: IC50), the concentration for half-maximal inhibition (IC50) turned out to be 890 nM.
Regarding `Cc1cccc(Nc2nc(C#N)nc(NC3CCCC3)n2)c1`, the half-inhibitory concentration (IC50) in data set [1] (read-out: IC50) was determined as 126 nM; in data set [2], 30 nM; in data set [3] it was 50 nM; in data set [4] it was 6000 nM. The result in data set [5] and in data set [7] was inactive. The Activity result in data set [6] is “Toxic”.
Regarding `N#Cc1nc(Nc2ccc(Br)cc2)nc(NC2CCCC2)n1`, the IC50 in data set [1] (read-out: IC50) was 1120 nM; in data set [2], 60 nM; in data set [3], 100 nM; in data set [4], over 10000 nM.
As to `N#Cc1nc(Nc2cc(F)cc(F)c2)c2ncn(C3CCCC3)c2n1`, the IC50 in data set [1] (read-out: IC50) came to 18 nM.
Still for that read-out and setting: the value for `N#Cc1nc(NCC(F)F)c2ncn(-c3cc(F)cc(F)c3)c2n1` was 50 nM.
For the compound `N#Cc1nc(NCC2CC2)nc(Nc2ccccc2)n1`, the IC50 in data set [1] (read-out: IC50) was 890 nM.
Turning to `N#Cc1nc(Nc2ccccc2)nc(NC2CCCC2)n1`, in data set [1] (read-out: IC50), the IC50 is 710 nM.
`CC(C)CNc1nc(C#N)nc(Nc2ccccc2)n1`: the half-maximal inhibitory concentration (IC50) in data set [1] (read-out: IC50) is 890 nM.
In the case of `N#Cc1nc(Nc2ccc(F)cc2)nc(NC2CCCC2)n1`, the IC50 in data set [1] (read-out: IC50) was 126 nM; in data set [2], 30 nM; in data set [3], 40 nM; in data set [4], over 1000 nM.
For the compound `N#Cc1nc(Nc2cccc(Cl)c2)c2ncn(C3CCCC3)c2n1`, the result in data set [8] was inactive. Besides, the concentration for half-maximal inhibition (IC50) was 40 nM in data set [1] (read-out: IC50), 0.3 nM in data set [2], under 6 nM in data set [3] and over 10000 nM in data set [4].
For the compound `CCNc1nc(C#N)nc2c1ncn2-c1cccc(Cl)c1`, in data set [1] (read-out: IC50), the concentration for half-maximal inhibition (IC50) turned out to be 63 nM.
On the same count and under the same terms, to `N#Cc1nc(NCCCCO)nc(Nc2ccccc2)n1` belongs 890 nM; to `N#Cc1nc(Nc2ccccc2)nc(NC2CCCCC2)n1`, 1410 nM.
On to `N#Cc1nc(Nc2cc(Cl)cc(Cl)c2)nc(NC2CCCC2)n1`, for which the concentration for half-maximal inhibition (IC50) in data set [1] (read-out: IC50) is 398 nM; in data set [2], 10 nM; in data set [3], 30 nM; in data set [4], over 10000 nM. Besides, the result in data set [5] and in data set [7] was inactive. Also, the Activity entry in data set [6] was “Toxic”.
For the compound `N#Cc1nc(Nc2cccc(C(F)(F)F)c2)nc(NC2CCCC2)n1`, the IC50 result in data set [1] was “Not Active”; in data set [2], 40 nM; in data set [3], 70 nM; in data set [4], over 10000 nM. Further, the outcome in data set [5] and in data set [7] was inactive. For the same compound, in data set [6], the Activity result was “Toxic”.
Turning to `CCNc1nc(C#N)nc(Nc2ccccc2)n1`, the 50% inhibitory concentration (IC50) in data set [1] (read-out: IC50) worked out at 710 nM.
In the case of `CCn1cnc2c(Nc3cccc(Cl)c3)nc(C#N)nc21`, the outcome in data set [8] was inactive. Besides, the IC50 in data set [1] (read-out: IC50) was 18 nM; in data set [2], 0.4 nM; in data set [3] it was 10 nM; in data set [4], over 100000 nM.
With `N#Cc1nc(NCCO)nc(Nc2ccccc2)n1`, the IC50 in data set [1] (read-out: IC50) was 1580 nM.
Consider `CCCNc1nc(C#N)nc(Nc2ccccc2)n1`, for which, in data set [1] (read-out: IC50), the half-maximal inhibitory concentration (IC50) is 790 nM.
With `N#Cc1nc(Nc2cccc(F)c2)nc(NC2CCCC2)n1`, the IC50 was 79 nM in data set [1] (read-out: IC50), 10 nM in data set [2], 20 nM in data set [3] and over 1000 nM in data set [4].
Turning to `N#Cc1nc(Nc2cccc(-c3ccccc3)c2)nc(NC2CCCC2)n1`, the 50% inhibitory concentration (IC50) in data set [1] (read-out: IC50) was 2240 nM; in data set [2], 50 nM; in data set [3] it was 30 nM; in data set [4], over 10000 nM. Moreover, the outcome in data set [5] and in data set [7] was inactive. Besides, in data set [6], the Activity entry was “Toxic”.
For `CC(C)Nc1nc(C#N)nc(Nc2ccccc2)n1`, the IC50 in data set [1] (read-out: IC50) worked out at 890 nM.
In the case of `CCOc1nc(C#N)nc(N2CCCCC2)n1`, the IC50 was 90 nM in data set [2], 300 nM in data set [3] and over 1000 nM in data set [4].
`CNc1nc(C#N)nc(Nc2ccccc2)n1`: the IC50 in data set [1] (read-out: IC50) is 1260 nM.
For the compound `N#Cc1nc(NC2CCCC2)c2ncn(-c3cc(F)cc(F)c3)c2n1`, the IC50 in data set [1] (read-out: IC50) came out at 316 nM.
On the same count and under the same terms, to `N#Cc1nc(NCC(F)F)c2ncn(-c3cccc(Cl)c3)c2n1` belongs 71 nM.
